Assay results of several laboratories.
Compare with care: the assays were run in different laboratories.

| SMILES | host | medium | route | dose | notes | quantity | result |
| --- | --- | --- | --- | --- | --- | --- | --- |
| O=C(O)C1CCN(c2ncc(-c3ccc4c(c3)OCCCO4)s2)CC1 | male Swiss mouse | brain | oral | 30 mg/kg | single dose | tissue/plasma ratio | 0.028 |
| CCN(CC)C(=O)[C@@]1(c2ccccc2)C[C@H]1CN | male cynomolgus monkey | plasma | oral | 30 mg/kg | – | Tmax | 4 h |
| CC(C)(O)c1ccccc1-c1ccc2[nH]c(/C=C/c3ccc(C(F)(F)F)cc3)nc2c1 | male human | plasma | oral | 15 mg | single dose, fasted | AUC(0-t) | 1010 ng·h/mL |
| COc1ccc([C@@H]2CN(C(=O)[C@@H](O)CO)C[C@@]2(C)[C@@H](C)O)cc1OC1CN(c2ccc(C)cn2)C1 | human | plasma | oral | 30 mg | single dose, healthy volunteers | AUC(0-inf) | 6330 ng·h/mL |
| Fc1ccc(COC2CCN(Cc3ccc4[nH]cnc4c3)CC2)cc1F | mouse | brain | intraperitoneal | 5 mg/kg | – | unbound tissue/plasma ratio | 3.7 |
| CC(C)n1cc(C#N)c2cc(-n3cc(C(=O)O)cn3)ccc21 | male human | plasma | oral | 600 mg | single dose, fasted, healthy volunteers | AUC(0-inf) | 99800 ng·h/mL |
| CN(C(=O)n1cnc(-c2ccc[n+]([O-])c2)c1)C1CCCCC1 | male cynomolgus monkey | plasma | oral | 0.1 mg/kg | – | Tmax | 1 h |
| CCc1nc2c(C)cc(N3CCN(CC(=O)N4CC(O)C4)CC3)cn2c1N(C)c1nc(-c2ccc(F)cc2)c(C#N)s1 | human | plasma | oral | 1000 mg | single dose, fed, healthy volunteers | AUC(0-inf) | 66000 ng·h/mL |
| Cn1cc(-c2ccc(S(=O)(=O)[C@@H]3C[C@@H](C(=O)NC4(C#N)CC4)N(C(=O)C4(C(F)(F)F)CC4)C3)c(C(F)(F)F)c2)cn1 | human | plasma | oral | 600 mg | single dose, fasted, healthy volunteers | AUC(0-inf) | 28700 ng·h/mL |
| CC(C)(C)c1ccc(O)c(CN(Cc2cc(C(C)(C)C)ccc2O)C2CCC(NC(N)=O)CC2)c1 (stereo not shown) | male C57BL/6 mouse | brain | intraperitoneal | 10 mg/kg | single dose | tissue/plasma ratio | 0.79 |
